Assay results published in ChEMBL document CHEMBL1147494, “Differentiation of in vitro transcriptional repression and activation profiles of selective glucocorticoid modulators” (Bioorg Med Chem Lett, 2004).

How the values were obtained:
[1] = target: T1, Progesterone receptor (Homo sapiens) (UniProt P06401); experiment: In vitro binding affinity against progesterone receptor
T1 sequence (whole entry): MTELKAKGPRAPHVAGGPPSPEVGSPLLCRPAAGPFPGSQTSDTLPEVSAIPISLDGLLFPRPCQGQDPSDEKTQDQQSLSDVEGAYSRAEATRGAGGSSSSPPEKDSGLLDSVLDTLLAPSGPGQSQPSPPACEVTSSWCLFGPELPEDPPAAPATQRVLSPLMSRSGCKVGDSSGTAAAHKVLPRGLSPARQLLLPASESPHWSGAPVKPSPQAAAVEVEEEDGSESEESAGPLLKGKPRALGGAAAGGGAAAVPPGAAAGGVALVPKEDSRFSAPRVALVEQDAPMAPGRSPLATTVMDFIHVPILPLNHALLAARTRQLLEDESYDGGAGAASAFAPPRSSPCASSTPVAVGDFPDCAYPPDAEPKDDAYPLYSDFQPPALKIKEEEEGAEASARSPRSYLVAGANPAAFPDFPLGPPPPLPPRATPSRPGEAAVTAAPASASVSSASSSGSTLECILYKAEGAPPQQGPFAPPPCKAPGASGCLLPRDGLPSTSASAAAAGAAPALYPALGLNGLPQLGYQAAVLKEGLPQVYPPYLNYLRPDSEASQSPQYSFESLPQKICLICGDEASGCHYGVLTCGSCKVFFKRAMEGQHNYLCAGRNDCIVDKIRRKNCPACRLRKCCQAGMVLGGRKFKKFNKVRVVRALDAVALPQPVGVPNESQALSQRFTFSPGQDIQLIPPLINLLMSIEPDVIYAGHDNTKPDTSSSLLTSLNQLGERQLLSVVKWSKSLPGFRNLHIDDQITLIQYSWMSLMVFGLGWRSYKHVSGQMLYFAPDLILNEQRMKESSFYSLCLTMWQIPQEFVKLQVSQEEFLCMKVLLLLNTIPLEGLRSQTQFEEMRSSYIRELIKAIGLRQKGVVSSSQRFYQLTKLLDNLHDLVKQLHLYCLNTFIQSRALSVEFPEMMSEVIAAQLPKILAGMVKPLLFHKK
Outline: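 Competition binding assay against progesterone receptor. Replicates vary by value: single experiments in triplicate; two experiments with triplicate determinations (with standard deviation); or at least three separate experiments in triplicate (mean ± SEM).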

Glucocorticoid receptor [2] = target: T2, Glucocorticoid receptor (Homo sapiens, UniProt P04150); experiment: Inhibition of transcriptional activation in CV-1 cells expressing glucocorticoid receptor; assay type: functional, cell-based
T2 sequence (P04150 whole entry): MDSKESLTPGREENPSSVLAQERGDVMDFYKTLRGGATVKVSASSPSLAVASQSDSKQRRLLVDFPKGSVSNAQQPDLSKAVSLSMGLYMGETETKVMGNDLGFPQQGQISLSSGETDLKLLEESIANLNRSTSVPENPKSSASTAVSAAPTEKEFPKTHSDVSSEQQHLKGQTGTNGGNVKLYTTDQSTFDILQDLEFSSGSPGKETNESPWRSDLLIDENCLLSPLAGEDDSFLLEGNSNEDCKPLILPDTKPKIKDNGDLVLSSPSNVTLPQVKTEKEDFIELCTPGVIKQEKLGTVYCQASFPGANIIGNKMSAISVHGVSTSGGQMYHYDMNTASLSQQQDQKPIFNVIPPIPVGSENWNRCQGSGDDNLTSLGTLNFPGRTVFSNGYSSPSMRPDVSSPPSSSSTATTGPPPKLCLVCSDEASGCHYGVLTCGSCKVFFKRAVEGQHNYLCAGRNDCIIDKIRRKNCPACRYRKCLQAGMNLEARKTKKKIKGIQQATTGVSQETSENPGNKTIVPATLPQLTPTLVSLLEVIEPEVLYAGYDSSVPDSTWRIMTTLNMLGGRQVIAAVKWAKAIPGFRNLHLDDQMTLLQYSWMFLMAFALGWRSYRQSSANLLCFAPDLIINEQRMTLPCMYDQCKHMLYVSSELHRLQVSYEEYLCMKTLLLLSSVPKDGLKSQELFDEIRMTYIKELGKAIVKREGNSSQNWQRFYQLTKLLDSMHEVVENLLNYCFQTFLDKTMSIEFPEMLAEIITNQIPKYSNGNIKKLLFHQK

Glucocorticoid receptor [3] = target: T2, Glucocorticoid receptor; experiment: Inhibition of transcriptional repression in CV-1 cells expressing glucocorticoid receptor; assay type: functional, cell-based
[4] = target: T1, Progesterone receptor (Homo sapiens); experiment: Transcriptional activation in cells expressing progesterone receptor isoform B compared to progesterone; assay type: functional
Progesterone receptor = target: T3, Progesterone receptor (Homo sapiens, UniProt P06401); experiment: Inhibition of transcriptional activation in cells expressing progesterone receptor isoform B; assay type: functional
T3 sequence (P06401 whole entry): T1 sequence (whole entry)

Cell line [5] = experiment: Effective concentration of compound for transcriptional activation of TAT in Human cell native protein assay; assay type: functional, cell-based
Cell line [6] = experiment: Efficacy for transcriptional activation of aromatase in Human cell native protein assay expressed as percentage of the maximal response of Dexamethasone; assay type: functional
Cell line [7] = experiment: Effective concentration of compound for transcriptional repression of IL-6 in Human cell native protein assay
Cell line [8] = experiment: Efficacy for transcriptional activation of collagenase in Human cell native protein assay expressed as percentage of the maximal response of Dexamethasone; assay type: functional
Cell line [9] = experiment: Efficacy for transcriptional activation of TAT in Human cell native protein assay expressed as percentage of the maximal response of Dexamethasone; assay type: functional
Cell line [10] = experiment: Effective concentration for transcriptional activation of aromatase in Human cell native protein assay; assay type: functional, cell-based
Cell line [11] = experiment: Effective concentration of compound for transcriptional repression of collagenase in Human cell native protein assay
Cell line [12] = experiment: Efficacy for transcriptional repression of IL-6 in Human cell native protein assay expressed as percentage of the maximal response of Dexamethasone; assay type: functional
Cell line [13] = experiment: Efficacy for transcriptional […] of PGE-2 in Human cell native protein assay expressed as percentage of the maximal response of Dexamethasone; assay type: functional
Cell line [14] = experiment: Effective concentration of compound for transcriptional repression of PGE-2 in Human cell native protein assay
Cell line [15] = experiment: Effective concentration of compound for transcriptional activation of osteocalcin in Human cell native protein assay; assay type: functional, cell-based
Cell line [16] = experiment: Efficacy for transcriptional repression of osteocalcin in Human cell native protein assay expressed as percentage of the maximal response of Dexamethasone

Row | SMILES | Activity [1] [nM] | IC50 (Glucocorticoid receptor [2]) [nM] | IC50 (Glucocorticoid receptor [3]) [nM] | also measured
1 | C=C(C)CC1Oc2cccc(OC)c2-c2ccc3c(c21)C(C)=CC(C)(C)N3 (centres undefined) | > 5000 | 66 | 42 | 
2 | C=CC(C)C1Oc2cccc(OC)c2-c2ccc3c(c21)C(C)=CC(C)(C)N3 (centres undefined) | > 5000 | 110 | 40 | 
3 | COc1c(O)ccc2c1-c1ccc3c(c1[C@H]([C@@H]1C=C(C)CCC1)O2)C(C)=CC(C)(C)N3 | 11.4 |  |  | Efficacy [4]: 260%; IC50 (Progesterone receptor): 7.1 nM
4 | C=C(CO)CC1Oc2cccc(OC)c2-c2ccc3c(c21)C(C)=CC(C)(C)N3 (centres undefined) | > 5000 | 310 | 141 | 
5 | C=CCC1Oc2cccc(OC)c2-c2ccc3c(c21)C(C)=CC(C)(C)N3 (stereo in doubt; (-)4a) [AL-43] |  | 14 | 6.9 | EC50 (Cell line [5]): 40 nM; Efficacy (Cell line [6]): 82%; EC50 (Cell line [7]): 30 nM; Efficacy (Cell line [8]): 77%; Efficacy (Cell line [9]): 71%; EC50 (Cell line [10]): 160 nM; EC50 (Cell line [11]): 37 nM; Efficacy (Cell line [12]): 83%
6 | COc1cccc2c1-c1ccc3c(c1C(C1/C=C\CCCCC1)O2)C(C)=CC(C)(C)N3 (centres undefined) | > 5000 |  |  | 
7 | COc1cccc2c1-c1ccc3c(c1C(CC=C(F)F)O2)C(C)=CC(C)(C)N3 (centres undefined) | 2300 | 76 | 20 | 
8 | COc1c(O)ccc2c1-c1ccc3c(c1[C@H]([C@H]1C=C(C)CCC1)O2)C(C)=CC(C)(C)N3 | 52 |  |  | Efficacy [4]: 190%; IC50 (Progesterone receptor): 210 nM
9 | C=C(Br)CC1Oc2cccc(OC)c2-c2ccc3c(c21)C(C)=CC(C)(C)N3 (centres undefined) | > 5000 | 240 | 110 | 
10 | C=C1CCCCC1C1Oc2cccc(OC)c2-c2ccc3c(c21)C(C)=CC(C)(C)N3 (centres undefined) | > 5000 | > 5000 | 320 | 
11 | C=CCC1Oc2cccc(OC)c2-c2ccc3c(c21)C(C)=CC(C)(C)N3 (stereo in doubt; 4a) | 1800 |  |  | 
12 | COc1cccc2c1-c1ccc3c(c1C(C1C=C(C)CCC1)O2)C(C)=CC(C)(C)N3 (centres undefined) | 980 | 15 | 7 | 
13 | C/C=C\CC1Oc2cccc(OC)c2-c2ccc3c(c21)C(C)=CC(C)(C)N3 (centres undefined) | 1200 | 39 | 23 | 
14 | COc1cccc2c1-c1ccc3c(c1C(CC1=CCCCC1)O2)C(C)=CC(C)(C)N3 (centres undefined) | > 5000 |  |  | 
15 | C[C@]12C=CC(=O)C=C1CC[C@@H]1[C@@H]2[C@@H](O)C[C@@]2(C)[C@H]1CC[C@]2(O)C(=O)CO [PREDNISOLONE] | > 5000 |  |  | Efficacy (Cell line [13]): 100%; EC50 (Cell line [5]): 48 nM; Efficacy (Cell line [6]): 96%; EC50 (Cell line [7]): 3.6 nM; Efficacy (Cell line [8]): 98%; EC50 (Cell line [14]): 2 nM; EC50 (Cell line [15]): 32 nM; Efficacy (Cell line [16]): 94%; Efficacy (Cell line [9]): 95%; EC50 (Cell line [10]): 45 nM; EC50 (Cell line [11]): 0.4 nM; Efficacy (Cell line [12]): 98%
16 | COc1cccc2c1-c1ccc3c(c1[C@H]([C@H]1C=C(C)CCC1)O2)C(C)=CC(C)(C)N3 | 710 | 40 | 19 | Efficacy (Cell line [13]): 95%; EC50 (Cell line [5]): 110 nM; Efficacy [4]: 13%; Efficacy (Cell line [6]): 26%; EC50 (Cell line [7]): 62 nM; Efficacy (Cell line [8]): 89%; EC50 (Cell line [14]): 35 nM; Efficacy (Cell line [16]): 38%; Efficacy (Cell line [9]): 49%; EC50 (Cell line [10]): 640 nM; EC50 (Cell line [11]): 32 nM; Efficacy (Cell line [12]): 82%
17 | CC/C=C\CC1Oc2cccc(OC)c2-c2ccc3c(c21)C(C)=CC(C)(C)N3 (centres undefined) | > 5000 | 89 | 88 | 

Row | SMILES | Activity [1] [nM] | IC50 (Glucocorticoid receptor [2]) [nM] | IC50 (Glucocorticoid receptor [3]) [nM] | also measured
18 | C/C=C/CC1Oc2cccc(OC)c2-c2ccc3c(c21)C(C)=CC(C)(C)N3 (centres undefined) | 2100 | 150 | 38 | 
19 | COc1cccc2c1-c1ccc3c(c1C(C1C=CCCC1)O2)C(C)=CC(C)(C)N3 (centres undefined) | 2400 | 13 | 21 | 
20 | COc1cccc2c1-c1ccc3c(c1C(CC=C(C)C)O2)C(C)=CC(C)(C)N3 (centres undefined) | 1600 | > 5000 | 23 | 
21 | COc1cccc2c1-c1ccc3c(c1[C@@H]([C@H]1C=C(C)CCC1)O2)C(C)=CC(C)(C)N3 | > 5000 | > 5000 | 440 | 
22 | C=C(CC1Oc2cccc(OC)c2-c2ccc3c(c21)C(C)=CC(C)(C)N3)C(=O)OC (centres undefined) | > 5000 | > 5000 | > 5000 | 
23 | COc1cccc2c1-c1ccc3c(c1C(CC=C1CCCC1)O2)C(C)=CC(C)(C)N3 (centres undefined) | > 5000 | > 5000 | 217 | 
24 | C=CCC1Oc2cccc(OC)c2-c2ccc3c(c21)C(C)=CC(C)(C)N3 (stereo in doubt; (-)4a) | 1300 |  |  | 
25 | C=CC(C)(C)C1Oc2cccc(OC)c2-c2ccc3c(c21)C(C)=CC(C)(C)N3 (centres undefined) | > 5000 | > 5000 | > 5000 | 
26 | COc1cccc2c1-c1ccc3c(c1[C@@H]([C@@H]1C=C(C)CCC1)O2)C(C)=CC(C)(C)N3 | > 5000 | > 5000 | > 5000 | 
27 | COc1cccc2c1-c1ccc3c(c1C(C/C=C/CO)O2)C(C)=CC(C)(C)N3 (centres undefined) | > 5000 | > 5000 | 150 | 
28 | COC(=O)/C=C/CC1Oc2cccc(OC)c2-c2ccc3c(c21)C(C)=CC(C)(C)N3 (centres undefined) | > 5000 | 220 | 87 | 
29 | COc1cccc2c1-c1ccc3c(c1C(C1C=CCC1)O2)C(C)=CC(C)(C)N3 (centres undefined) | 2200 |  |  | 
30 | COc1cccc2c1-c1ccc3c(c1[C@H]([C@@H]1C=C(C)CCC1)O2)C(C)=CC(C)(C)N3 | 430 | > 5000 | 5.8 | Efficacy (Cell line [13]): 95%; EC50 (Cell line [5]): 290 nM; Efficacy [4]: 70%; Efficacy (Cell line [6]): 43%; EC50 (Cell line [7]): 45 nM; Efficacy (Cell line [8]): 97%; IC50 (Progesterone receptor): 14 nM; EC50 (Cell line [14]): 5.4 nM; EC50 (Cell line [15]): 54 nM; Efficacy (Cell line [16]): 71%; Efficacy (Cell line [9]): 67%; EC50 (Cell line [10]): 59 nM; EC50 (Cell line [11]): 3.4 nM; Efficacy (Cell line [12]): 90%
31 | COc1cccc2c1-c1ccc3c(c1C(C1C=CCCCC1)O2)C(C)=CC(C)(C)N3 (centres undefined) | > 5000 |  |  | 
32 | C=C(COC(C)=O)CC1Oc2cccc(OC)c2-c2ccc3c(c21)C(C)=CC(C)(C)N3 (centres undefined) | > 5000 | 310 | 141 | 
33 | C=CCC1Oc2cccc(OC)c2-c2ccc3c(c21)C(C)=CC(C)(C)N3 (stereo in doubt; 4a) [AL-43] |  | 33 | 13 | 
